We go through 16 compounds from ChEMBL document CHEMBL4622968, “Discovery of [1,2,4]triazolo[4,3-a]pyridines as potent Smoothened inhibitors targeting the Hedgehog pathway with improved antitumor activity in vivo” (Bioorg Med Chem, 2020).

Assay [1] has as its system MDA-MB-231. The experiment in a line: Antiproliferation activity against human MDA-MB-231 cells assessed as reduction in cell viability incubated for 72 hrs measured after 4 hrs by MTT assay. It is filed as functional, cell-based. The gist of the method: (§1)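 MTT assay. Cells were plated overnight and exposed to a range of concentrations for 72 h. MTT was then added for 4 h and absorbance read at 570 nm. Inhibition% = [(control − compound)/(control − blank)] × 100. IC50 was fitted from the curves. Mean ± S.D. of 3–5 separate experiments. RPMI 1640 + 10% FBS; MCF10A in DMEM/F12 with 5% horse serum, EGF, hydrocortisone, insulin and cholera toxin.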
In general terms: Tetrazolium dyes change colour on reduction, which living cells bring about.

The subject of assay [2] is A549. The experiment in a line: Antiproliferation activity against human A549 cells assessed as reduction in cell viability incubated for 72 hrs by MTT assay. Type of assay: functional, cell-based. The following applies: A549, 72 h. The gist of the method:
as §1

Assay [3] is described as follows: Inhibition of hedgehog pathway in mouse NIH/3T3 cells harboring GRE-Luc assessed as inhibition of SAG-induced Hh signaling pathway by dual luciferase reporter gene assay. It is filed as cell-based. The conditions noted are these: NIH3T3. The gist of the method:
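NIH3T3 cells co-transfected with 8×3' Gli-BS-delta51-Luc II firefly reporter and pRL-TK Renilla plasmid; after 24 h treated with compounds plus SAG (pathway activator). Gli luciferase normalized to Renilla (dual-luciferase read-out); IC50 = concentration halving normalized signal; mean ± S.D. of 3–5 separate experiments.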

Assay [4] relates to HeLa. The experiment in a line: Antiproliferation activity against human HeLa cells assessed as reduction in cell viability incubated for 72 hrs by MTT assay. It is filed as functional, cell-based. The gist of the method: as §1
Assay [5] deals with MCF7. The experiment in a line: Antiproliferation activity against human MCF7 cells assessed as reduction in cell viability incubated for 72 hrs by MTT assay. Type of assay: functional, cell-based. The conditions noted are these: MCF7, 72 h. The gist of the method: as §1
Assay [6] has as its system AN3-CA. The experiment in a line: Antiproliferation activity against human AN3CA cells assessed as reduction in cell viability incubated for 72 hr by MTT assay. Type of assay: functional, cell-based. The gist of the method:
as §1

Assay [7] has as its system U-251. The experiment in a line: Antiproliferation activity against human U251 cells assessed as reduction in cell viability incubated for 72 hrs by MTT assay. It is filed as functional, cell-based. The conditions noted are these: U-251, 72 h. The gist of the method: as §1
The subject of assay [8] is T47D. The experiment in a line: Antiproliferation activity against human T47D cells assessed as reduction in cell viability incubated for 72 hr by MTT assay. Type of assay: functional, cell-based. The gist of the method:
as §1

Assay [9] relates to MDA-MB-468. The experiment in a line: Antiproliferation activity against human MDA-MB-468 cells assessed as reduction in cell viability incubated for 72 hr by MTT assay. It is filed as functional, cell-based. The following applies: MDA-MB-468, 72 h. The gist of the method: as §1

Usually IC50 stands for the midpoint of a concentration-inhibition curve. Regarding `O=C(Nc1ccc(Cl)c(-c2nnc3c(Cl)cccn23)c1)c1ccc(F)cc1Cl`, the IC50 in [1] is 75 µM; in [2], more than 100 µM; in assay [3], 8.22 µM; in [4] it was more than 100 µM; in assay [5], more than 100 µM; in assay [6] it was more than 100 µM. In addition, the half-inhibitory concentration (IC50) in [7], in assay [8] and in assay [9] was more than 100 µM in each case.
As for `O=C(Nc1ccc(Cl)c(-c2nnc3c(Cl)cccn23)c1)c1cccnc1`, the IC50 was more than 100 µM in assay [1]; more than 100 µM in [2]; more than 10 µM in assay [3]; more than 100 µM in assay [4]; more than 100 µM in assay [5]; more than 100 µM in assay [6]. Besides, the half-maximal inhibitory concentration (IC50) in assay [7], in [8] and in assay [9] was more than 100 µM each time.
As to `O=C(Nc1ccc(Cl)c(-c2nnc3c(Cl)cccn23)c1)c1ccc(Cl)cc1Cl`, the concentration for half-maximal inhibition (IC50) was more than 100 µM in assay [1]; 61.3 µM in assay [2]; 0.285 µM in [3]; more than 100 µM in assay [4]; 78.2 µM in [5]; 84.8 µM in assay [6]. In addition, the IC50 in [7] was more than 100 µM; in assay [8], more than 100 µM; in assay [9], 21.6 µM.
`O=C(Nc1ccc(Cl)c(-c2nnc3c(Cl)cccn23)c1)c1cccnc1Cl`: the concentration for half-maximal inhibition (IC50) in assay [1] is 89.7 µM; in [2], 35.8 µM; in assay [3], more than 10 µM; in assay [4] it was 87.5 µM; in [5], more than 100 µM; in [6] it was more than 100 µM. The 50% inhibitory concentration (IC50) in assay [7], in [8] and in [9] was more than 100 µM in each case.
`CS(=O)(=O)c1ccc(C(=O)Nc2ccc(Cl)c(-c3nnc4c(Cl)cccn34)c2)c(Cl)c1`: the IC50 is 37.2 µM in assay [1]; more than 100 µM in assay [2]; 4.27 µM in assay [3]; more than 100 µM in assay [4]; more than 100 µM in assay [5]; more than 100 µM in assay [6]. Further, the IC50 in assay [7] is 44.6 µM; in [8], more than 100 µM; in assay [9], more than 100 µM.
Turning to `Cc1cc(Cl)ccc1C(=O)Nc1ccc(Cl)c(-c2nnc3c(Cl)cccn23)c1`, the half-maximal inhibitory concentration (IC50) in assay [1] was more than 100 µM; in assay [2], more than 100 µM; in assay [3], more than 10 µM; in assay [4], more than 100 µM; in [5], more than 100 µM; in assay [6] it was more than 100 µM. Further, the IC50 in assay [7] was more than 100 µM; in assay [8] it was more than 100 µM; in assay [9], 34.3 µM.
For the compound `O=C(Nc1ccc(Cl)c(-c2nnc3c(Cl)cccn23)c1)c1ccc(Cl)cc1`, the 50% inhibitory concentration (IC50) in assay [1] is more than 100 µM; in [2], 73.6 µM; in assay [3], 2.73 µM; in assay [4], more than 100 µM; in assay [5] it was 58.4 µM; in assay [6] it was more than 100 µM. Besides, the IC50 in assay [7], in [8] and in assay [9] was more than 100 µM throughout.
Take `CS(=O)(=O)c1ccc(C(=O)Nc2ccc(Cl)c(-c3nnc4c(Cl)cccn34)c2)cc1`: the IC50 in assay [1] is more than 100 µM; in assay [2], more than 100 µM; in assay [3], 1.77 µM; in assay [4], more than 100 µM; in [5] it was 94.2 µM; in [6], more than 100 µM. The IC50 in [7], in assay [8] and in assay [9] was more than 100 µM throughout.
`Cc1nc(C(=O)Nc2ccc(Cl)c(-c3nnc4c(Cl)cccn34)c2)cs1`: the IC50 in assay [1] was more than 100 µM; in [2] it was more than 100 µM; in assay [3] it was more than 10 µM; in assay [4], 79.8 µM; in assay [5], more than 100 µM; in assay [6] it was more than 100 µM. Also, the IC50 in assay [7] was 74.3 µM; in assay [8], more than 100 µM; in [9] it was more than 100 µM.
For the compound `CS(=O)(=O)c1cccc(C(=O)Nc2ccc(Cl)c(-c3nnc4c(Cl)cccn34)c2)c1`, the IC50 was more than 100 µM in [1]; more than 100 µM in assay [2]; 2.98 µM in assay [3]; 86.4 µM in assay [4]; 88.9 µM in assay [5]; more than 100 µM in assay [6]. Also, the IC50 in [7], in [8] and in assay [9] was more than 100 µM each time.
As for `O=C(Nc1ccc(Cl)c(-c2nnc3c(Cl)cccn23)c1)c1ccccn1`, the half-maximal inhibitory concentration (IC50) in assay [1] was 92 µM; in assay [2], more than 100 µM; in assay [3], 1.08 µM; in [4], 75.5 µM; in assay [5], 96.4 µM; in [6], more than 100 µM. Further, the IC50 is 79 µM in assay [7], more than 100 µM in [8] and more than 100 µM in assay [9].
Turning to `O=C(Nc1ccc(Cl)c(-c2nnc3c(Cl)cccn23)c1)c1ccccc1Cl`, the IC50 in [1] is 59.9 µM; in assay [2], more than 100 µM; in [3], 0.727 µM; in [4] it was more than 100 µM; in assay [5] it was 92.2 µM; in assay [6], more than 100 µM. The concentration for half-maximal inhibition (IC50) was more than 100 µM in assay [7], 83.8 µM in assay [8] and more than 100 µM in assay [9].
`O=C(Nc1ccc(Cl)c(-c2nnc3c(Cl)cccn23)c1)c1c(F)cccc1Cl`: the half-inhibitory concentration (IC50) in assay [1] was more than 100 µM; in assay [2] it was 72.3 µM; in assay [3] it was more than 10 µM; in [4], more than 100 µM; in assay [5] it was more than 100 µM; in assay [6], more than 100 µM. The IC50 in [7] was more than 100 µM; in assay [8], more than 100 µM; in assay [9], 57.6 µM.
In the case of `O=C(Nc1ccc(Cl)c(-c2nnc3c(Cl)cccn23)c1)c1ccon1`, the 50% inhibitory concentration (IC50) in assay [1] is more than 100 µM; in [2], 42.7 µM; in assay [3], more than 10 µM; in assay [4], more than 100 µM; in assay [5], more than 100 µM; in assay [6] it was more than 100 µM. In addition, the IC50 in assay [7], in [8] and in assay [9] was more than 100 µM throughout.
As for `O=C(Nc1ccc(Cl)c(-c2nnc3c(Cl)cccn23)c1)c1ccccc1`, the 50% inhibitory concentration (IC50) in assay [1] was 58.2 µM; in [2] it was 76.9 µM; in assay [3] it was 0.77 µM; in [4] it was more than 100 µM; in [5], more than 100 µM; in [6], 67.6 µM. The concentration for half-maximal inhibition (IC50) in [7] is 73.5 µM; in assay [8], more than 100 µM; in [9], more than 100 µM.
In the case of `O=C(Nc1ccc(Cl)c(-c2nnc3c(Cl)cccn23)c1)c1ccc(C(F)(F)F)cc1Cl`, the IC50 in [1] is more than 100 µM; in [2] it was more than 100 µM; in assay [3], 5.2 µM; in assay [4], more than 100 µM; in [5], 81.6 µM; in [6], more than 100 µM. Further, the IC50 in [7], in assay [8] and in [9] was more than 100 µM each time.
